# Compound activity (PubChem)
# MEKK2 mut-MEK5 – signal of MEK5 binding to mutant human MEKK2 PB1 domain; bead flow cytometry, Alexa488-MEK5 binding to MEKK2 mutant; percent response, % at 10 µM; hit rate 0.35% among 290,000; AID 1530; in the data active = percent response above about 24%, passing the limit was not always enough
# UCH37 inh – blocks the human deubiquitinase UCH37 | Q9Y5K5 | purified proteasome/UCH37, Ub-AMC cleavage fluorescence | inhibition, % (concentration not given with the values) | hit rate 0.33% among 330,000;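 active = mean inhibition over replicate wells above about 20%, limit read from the data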;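 also: 0% = compound-free wells with enzyme and 100% = wells lacking proteasome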
# Target sequence (Q9Y5K5 whole entry, looked up): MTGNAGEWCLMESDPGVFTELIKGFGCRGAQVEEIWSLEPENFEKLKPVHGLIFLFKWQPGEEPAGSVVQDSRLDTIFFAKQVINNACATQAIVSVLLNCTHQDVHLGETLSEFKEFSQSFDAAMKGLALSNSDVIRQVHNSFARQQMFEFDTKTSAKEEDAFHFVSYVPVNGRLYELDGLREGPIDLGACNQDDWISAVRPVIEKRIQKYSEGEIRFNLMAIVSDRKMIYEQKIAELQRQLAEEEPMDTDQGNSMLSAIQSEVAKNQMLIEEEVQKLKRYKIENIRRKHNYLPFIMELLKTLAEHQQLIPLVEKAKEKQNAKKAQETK
#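 Material: human UCH37 enzyme supplied as purified proteasome complex. Measure: % inhibition of Ub-AMC cleavage fluorescence. Medium: pH 7.4 Tris-HCl (50 mM) with ovalbumin, ATP-MgCl2, DTT. Times: 30 min preincubation with enzyme, 25 min cleavage at room temperature. Detection: AMC fluorescence intensity at 355/460 nm.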
# MEKK2wt PB1 HTS – raises or lowers MEK5 binding to wildtype human MEKK2 PB1 domain; Q9Y2U5; bead flow cytometry, Alexa488-MEK5 binding to MEKK2 WT; actives lie on both sides; binding response (% of control), % at 10 µM; hit rate 1.1% among 290,000; AID 1531; in the data active = binding response below about 67% or above about 130%
# T cell modulator – modulates CD8 T cell binding to vesicles; 2C CD8+ T cell-vesicle binding, flow cytometry; active compounds read low; response (vesicle binding), % at 7 µM; hit rate 0.068% among 330,000; AID 2052;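 active = response, share of CD8 T cells binding vesicles, and their 90th percentile fluorescence all below set limits, cut at about 80% in these data, passing the limit was not always enough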;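 also: values below 100% mean blocked vesicle binding to the CD8+ T cells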
#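 System: murine 2C transgenic CD8+ T lymphocytes; also added: QL9-loaded Drosophila micro-vesicles; times: binding 1.5 h at 37 °C; measured by: flow cytometry, PE anti-B7-1 (FL2) versus Alexa647 anti-CD8 (FL8), PFA-fixed; control set: Peptide-free naked vesicles (low) and QL9 vesicles with 0.7% DMSO vehicle (high)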
# MEKK3 PB1 HTS – raises or lowers MEK5 binding to the human MEKK3 PB1 domain | bead-based flow cytometry, Alexa488-MEK5 binding to MEKK3; actives lie on both sides; 0 = blocked by unlabeled MEK5, 100 = vehicle | Q99759 | AID 1529 | binding response (% of control), % at 10 µM | hit rate 1.4% among 290,000;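 active = binding response more than 3 SD above or below the average of its plate-row segment, actives on both sides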;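 also: Alexa488 bead fluorescence after subtracting the streptavidin-only scavenger bead signal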
# Rce1 inhib – blocks yeast Ras-converting enzyme. hit rate 0.27% among 290,000. yeast membranes, quenched prenylated peptide cleavage fluorescence. calls only. AID 2563. Q03530;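 active = fall in fluorescence gain of 50% or more versus controls, with final raw signal at or below 3038400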;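 also: plate controls were neutral control wells for no effect and wells lacking membranes for full effect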
# Target sequence (Q03530 whole entry, looked up): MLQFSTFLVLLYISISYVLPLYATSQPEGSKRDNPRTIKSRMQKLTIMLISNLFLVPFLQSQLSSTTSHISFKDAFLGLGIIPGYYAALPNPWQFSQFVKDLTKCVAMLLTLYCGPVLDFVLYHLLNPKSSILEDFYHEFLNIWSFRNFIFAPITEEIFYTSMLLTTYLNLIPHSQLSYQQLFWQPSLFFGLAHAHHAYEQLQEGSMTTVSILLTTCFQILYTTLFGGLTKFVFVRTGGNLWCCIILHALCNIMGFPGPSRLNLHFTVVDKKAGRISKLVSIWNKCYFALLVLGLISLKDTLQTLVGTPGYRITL
# MEKK2wt confirm – raises or lowers MEK5 binding to wildtype human MEKK2, retest | bead flow cytometry, Alexa488-MEK5 binding to MEKK2 WT; actives lie on both sides | hit rate 2.4% among 5,900 | shares compounds with MEKK3 PB1 HTS | binding response (% of control), % at 10 µM; in the data active = binding response below about 16% or above about 210%; inactive = in between
# MEKK2mut-MEK5 – signal of MEK5 binding to mutant human MEKK2, retest; hit rate 2% among 5,900; percent response, % at 10 µM; bead flow cytometry, Alexa488-MEK5 binding to MEKK2 mutant; shares compounds with MEKK3 PB1 HTS; in the data active = percent response mostly above about 71%, no sharp cut-off; inactive = mostly below about 38%;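 also: higher means compound restores mutant binding toward wildtype level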
# MEKK3-MEK5 inh – MEKK3-MEK5 PB1 inhibition, single concentration confirmation; shares compounds with MEKK3 PB1 HTS; bead flow cytometry, Alexa488-MEK5 binding to MEKK3; active compounds read low; binding response (% of control), % at 10 µM; hit rate 1.8% among 5,900; AID 1894;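 active = binding response below 72% of control, or above a set upper limit, though filed actives all read lower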;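 also: 100% = DMSO only wells and 0% = binding blocked by excess unlabeled MEK5; lower values mean stronger disruption of MEK5 binding to MEKK3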
# An asterisk follows results filed as active; i = inactive; ? = inconclusive; . = no result shown; ! = not active in a repeat; [ ] = another dose, or the depositor's remark. Compounds with a hit are over-represented: about 2.5% of the library has one in this group of screens.
SMILES,MEKK2 mut-MEK5,UCH37 inh,MEKK2wt PB1 HTS,T cell modulator,MEKK3 PB1 HTS,Rce1 inhib,MEKK2wt confirm,MEKK2mut-MEK5,MEKK3-MEK5 inh
N=C(N)SCc1nc2ccccc2c(=O)n1-c1ccccc1Cl,10.0,-18.3,128.0,350.5,135.0*,i,100.0,2.0,102.0
Cc1cccc(NC(=O)c2cc(Cl)ccc2[N+](=O)[O-])c1,1.0,1.1,111.0,116.1,147.0*,i,116.0,3.0,103.0
Cc1nc2nc(SCC(=O)NCc3ccco3)nn2c(C)c1Cc1c(F)cccc1Cl,-1.0,-0.9,100.0,390.7,97.0,i,.,.,.
CCCCN1C(=O)C(=c2sc3nc(=O)c(-c4ccccc4)nn3c2=O)c2ccccc21,.,-1.5,.,.,.,.,.,.,.
COc1cc(/C=C2\SC(=S)N(CC(=O)Nc3ccccn3)C2=O)cc(OC)c1OC,2.0,8.0,85.0,220.3,99.0,i,.,.,.
Cc1ccc(OCc2ccc(C#N)cc2)c(C(=O)c2cc(C#N)c(=O)n(C3CC3)c2)c1,52.0*,-1.0,115.0,162.2,107.0,i,101.0,-15.0,98.0
CN1CCN(CC(=O)N2c3ccccc3C(C)(c3ccc(Cl)cc3)CC2(C)C)CC1 (stereo not drawn),27.0*,1.3,112.0,316.2,105.0,i,111.0,-1.0,100.0
Cc1ccc(S(=O)(=O)N(CCCO)CC(O)CON=C2c3ccccc3-c3ccccc32)cc1 (stereo not drawn),0.0,3.8,109.0,212.2,136.0*,i,96.0,-4.0,98.0
CCOc1ccc(C=NNC(=O)CSc2ccccn2)cc1O,.,6.6,.,.,.,.,.,.,.
O=C(Nc1nc2ccccc2[nH]1)c1ccc(Cl)cc1,2.0,-20.3,100.0,228.3,100.0,i,.,.,.
CC1(C)O[C@@H]2C[C@H]3[C@@H]4CCC5=CC(=O)C=C[C@]5(C)[C@@]4(F)[C@@H](O)C[C@]3(C)[C@]2(C(=O)CO)O1,4.0,1.0,95.0,133.8,109.0,i,.,.,.
CN(C)c1ccc(C=NOC(=O)Nc2ccccc2)cc1,.,3.2,.,.,.,.,.,.,.
Cc1cccc(/C=N/n2c(-c3cc(-c4ccccc4)n[nH]3)n[nH]c2=S)c1,0.0,.,101.0,244.3,138.0*,i,96.0,-3.0,101.0
N/C(COc1cc(Cl)cc(Cl)c1)=N\O,25.0,.,115.0,438.5,135.0*,i,105.0,-2.0,107.0
O=C(c1ccc(Cl)cc1)C1CCCN(Cc2cnn(-c3ccccc3)c2)C1 (stereo not drawn),36.0,0.0,148.0*,360.0,100.0,i,126.0,14.0,105.0
O=[N+]([O-])c1cccc(N/N=C/c2cc([N+](=O)[O-])ccc2O)c1,5.0,.,115.0,324.0,139.0*,i,95.0,-2.0,96.0
CC(NC(=O)Nc1ccc(Cl)c(Cl)c1)C(c1ccccc1)N1CCOCC1 (stereo not drawn),0.0,4.8,110.0,i,139.0*,i,110.0,0.0,104.0
COc1ccc(C(CC(=O)c2ccc(O)cc2)S(=O)(=O)c2ccc(C)cc2)cc1 (stereo not drawn),-18.0,-2.5,37.0*[inhibitor],477.8,26.0*[inhibitor],.,98.0,-4.0,99.0
Cc1c(N=C2SCC(=O)N2/N=C/c2ccccc2)c(=O)n(-c2ccccc2)n1C,0.0,.,102.0,417.1,129.0*,i,97.0,0.0,100.0
CCOC(=O)NC(=O)C(C#N)=NNc1cccc(OC)c1,.,1.3,.,.,.,.,.,.,.
CN1CCN(C(=O)c2cc3c(s2)-c2ccccc2S(=O)(=O)C3)CC1,-7.0,6.1,102.0,596.7,92.0,i,.,.,.
O=C(Nc1ccc(S(=O)(=O)N2CCCC2)cc1)c1ccc(CN2CCOCC2)cc1,.,4.8,.,160.7,.,i,.,.,.
Cc1cccc(N2CN=c3sc(=Cc4ccccn4)c(=O)n3C2)c1,.,6.4,.,.,.,.,.,.,.
COc1ccc(C(C)=O)cc1CSc1nc2ccccc2c(=O)n1-c1cccc(C)c1,-1.0,4.8,102.0,225.4,156.0*,i,98.0,0.0,105.0
Cc1ccc2[nH]cc(CCNC(=O)CN3C(=O)c4ccccc4C3=O)c2c1,-1.0,0.9,109.0,220.0,147.0*,i,94.0,-11.0,91.0
SMILES,MEKK2 mut-MEK5,UCH37 inh,MEKK2wt PB1 HTS,T cell modulator,MEKK3 PB1 HTS,Rce1 inhib,MEKK2wt confirm,MEKK2mut-MEK5,MEKK3-MEK5 inh
CC(C)c1ccc(CC(C)C2C3=C(CCCC3=O)OC3=C2C(=O)CCC3)cc1 (stereo not drawn),1.0,1.8,93.0,215.8,101.0,i,.,.,.
O=C(Cc1ccccc1)Nc1cccc(C(=O)NN=Cc2ccco2)c1,.,2.7,.,.,.,.,.,.,.
CC(=O)c1c(C)[nH]c(C(=O)COC(=O)CCSc2ccccc2)c1C,1.0,7.5,113.0,457.0,155.0*,.,94.0,-6.0,102.0
COc1ccc(CNC(=O)CN(Cc2ccc(F)cc2)C(=O)c2csnn2)cc1,5.0,3.6,124.0,352.4,148.0*,i,98.0,-2.0,97.0
CCOc1cc(NC(=S)NCC2CCCO2)c(OCC)cc1NC(=O)c1ccc(OC)cc1 (stereo not drawn),1.0,0.9,106.0,0.0,130.0*,i,96.0,-1.0,103.0
COc1cc2nc(N3CCN(C(=O)C4COc5ccccc5O4)CC3)nc(N)c2cc1OC (stereo not drawn),15.0,-30.8,150.0*!,627.4,116.0,?,146.0,27.0,111.0
Cc1ccc(NC(=O)c2cc(Cl)ccc2[N+](=O)[O-])cc1C,-2.0,5.2,104.0,0.0,102.0,i,.,.,.
Cc1csc(N/N=C/c2ccc([N+](=O)[O-])cc2)n1,11.0,.,104.0,126.6,107.0,i,.,.,.
O=C(NNc1cc(Cl)ccc1Cl)c1cccs1,25.0,1.9,127.0,534.2,130.0*,i,107.0,1.0,107.0
O=C(CCCCCN1C(=O)c2cccc3cccc(c23)C1=O)NCc1cccnc1,-44.0,-65.8,51.0,212.4,49.0*[inhibitor],i,105.0,6.0,105.0
Cc1ccc(SCC(=O)NCC2CCCO2)cc1 (stereo not drawn),-10.0,-2.0,94.0,293.8,96.0,i,.,.,.
CC(=NNc1nc(N2CCCCC2)nc(N2CCOCC2)n1)c1ccccc1O,.,1.2,.,.,.,.,.,.,.
COc1ccc2[nH]cc(CCNC(C)=O)c2c1,44.0*,0.9,106.0,355.0,108.0,i,100.0,-1.0,102.0
CCOc1cc(C=NNC(=O)c2cccc([N+](=O)[O-])c2)ccc1OS(=O)(=O)c1ccccc1,.,0.4,.,.,.,.,.,.,.
